Reference: ChEMBL document CHEMBL4265873, “Design and discovery of silybin analogues as antiproliferative compounds using a ring disjunctive - Based, natural product lead optimization approach” (Eur J Med Chem, 2017)
Activity calls are given as the source filed them. No cut-off for these calls is given here.

Tests used:
A2780 [1] = experiment: Cytotoxicity in human A2780 cells assessed as reduction in cell viability incubated for 68 hrs by MTT assay; type: functional, cell-based; conditions: A2780, 68 h
Method in brief: (§1)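 Cells were trypsinised and seeded at 5x10^3 cells/well. Compound was added at 0, 0.1, 0.3, 1, 3, 10, 30 and 100 µM for 68 h. MTT (4 mg/mL solution) was then added for 4 h, and the formazan was dissolved in DMSO. Absorbance read at 570 nm. IC50 was derived from % survival across the eight concentrations. Mean ± SD of three independent experiments, each in triplicate.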

[2] = Cytotoxicity in human CRL1459 cells assessed as reduction in cell viability incubated for 68 hrs by MTT assay; type: cell-based; method in brief: as §1
[3] = Selectivity index, ratio of IC50 for cytotoxicity in human CRL1459 cells incubated for 68 hrs by MTT assay to IC50 for cytotoxicity in human A2780 cells incubated for 68 hrs by MTT assay; type: toxicity, cell-based; conditions: CRL1459 cells versus A2780 cells, read-out: Ratio IC50
2008 [4] = experiment: Induction of apoptosis in human OV2008 cells assessed as apoptosis cells level at 4 uM incubated for 12 hrs by Alexa Fluor 488 annexin V and mito-tracker red CMXRos dye staining based flow cytometry (reference value: 19.6%); type: functional
Method in brief: (§2)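 Cells in complete medium were treated with 0, 2 or 4 µM for 12 h, then trypsinised. They were stained with MitoTracker Red (4 µL of 10 µM working solution per 1 mL of cells) for 30 min at 37 °C under 5% CO2. Cells were then resuspended in annexin-binding buffer with Alexa Fluor 488 annexin V for 15 min. Flow cytometry emission read at 530 and 585 nm. Two independent experiments, each in triplicate.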

2008 [5] = experiment: Reduction in mitochondrial potential in human OV2008 cells at 2 uM incubated for 12 hrs by Alexa Fluor 488 annexin V and mito-tracker red CMXRos dye staining based flow cytometry; type: functional, cell-based; method in brief: as §2
2008 [6] = experiment: Induction of cell cycle arrest in human OV2008 cells assessed as increase in cell accumulation at subG1 phase at 2 to 4 uM incubated for 12 hrs by propidium iodide staining based flow cytometry; type: functional
Method in brief: (§3)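 OV2008 cells were plated at 1x10^6 cells/well and incubated with 0, 2 or 4 µM for 12 h. Cells were trypsinised, washed and resuspended in ice-cold PBS, then stained with propidium iodide for at least 15 min. Phase distribution was measured by flow cytometry. Means ± SD of three independent experiments in triplicate.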

2008 [7] = experiment: Induction of cell cycle arrest in human OV2008 cells assessed as cell accumulation at subG1 phase at 2 uM incubated for 12 hrs by propidium iodide staining based flow cytometry (reference value: 11.3%); type: functional; method in brief: as §3
2008 [8] = experiment: Induction of cell cycle arrest in human OV2008 cells assessed as cell accumulation at G1 phase at 2 uM incubated for 12 hrs by propidium iodide staining based flow cytometry (reference value: 79.1%); type: functional; method in brief: as §3
2008 [9] = experiment: Induction of cell cycle arrest in human OV2008 cells assessed as cell accumulation at S phase at 2 uM incubated for 12 hrs by propidium iodide staining based flow cytometry (reference value: 5.2%); type: functional; method in brief: as §3
2008 [10] = experiment: Induction of cell cycle arrest in human OV2008 cells assessed as cell accumulation at subG1 phase at 4 uM incubated for 12 hrs by propidium iodide staining based flow cytometry (reference value: 11.3%); type: functional; method in brief: as §3
2008 [11] = experiment: Induction of cell cycle arrest in human OV2008 cells assessed as cell accumulation at G1 phase at 4 uM incubated for 12 hrs by propidium iodide staining based flow cytometry (reference value: 79.1%); type: functional; method in brief: as §3
2008 [12] = experiment: Induction of cell cycle arrest in human OV2008 cells assessed as cell accumulation at S phase at 4 uM incubated for 12 hrs by propidium iodide staining based flow cytometry (reference value: 5.2%); type: functional; method in brief: as §3
2008 [13] = experiment: Induction of cell cycle arrest in human OV2008 cells assessed as cell accumulation at G2 phase at 4 uM incubated for 12 hrs by propidium iodide staining based flow cytometry (reference value: 2.5%); type: functional; method in brief: as §3
Homo sapiens [14] = species: Homo sapiens; experiment: Inhibition of tubulin alpha in human OV2008 cells assessed as induction of disturbance in cellular microtubule shape and integrity at 2 to 4 uM after overnight incubation by immunofluorescence analysis; type: cell-based
Homo sapiens [15] = species: Homo sapiens; experiment: Inhibition of tubulin alpha in human OV2008 cells assessed as induction of disturbance in cellular microtubule shape and integrity by measuring loss in microtubule long spindle shape at 2 to 4 uM after overnight incubation by immunofluorescence analysis; type: cell-based
A2780 [16] = experiment: Potency index, ratio of IC50 for silybin to IC50 for test compound for cytotoxicity in human A2780 cells assessed as reduction in cell viability incubated for 68 hrs by MTT assay; type: functional
2008 [17] = experiment: Potency index, ratio of IC50 for silybin to IC50 for test compound for cytotoxicity in human OV2008 cells assessed as reduction in cell viability incubated for 68 hrs by MTT assay; type: functional

O=C(/C=C/c1cccc(OCc2ccccc2)c1)c1ccc(O)cc1
IC50 (A2780 [1]): 1 µM
IC50 [2]: 8.5 µM
selectivity ratio at 68 h [3]: 6 to 30
Activity 2008 [4]: 42.5%
Activity 2008 [5]: Active
Activity 2008 [6]: Dose-dependent effect
Activity 2008 [7]: 25.5%
Activity 2008 [8]: 58.4%
Activity 2008 [9]: 4.4%
Activity 2008 [10]: 33.9%
Activity 2008 [11]: 45.3%
Activity 2008 [12]: 5.2%
Activity 2008 [13]: 1.9%
inhibition (Homo sapiens [14]): Active
inhibition (Homo sapiens [15]): Active
Ratio IC50 (A2780 [16]): 30 - 200
Ratio IC50 2008 [17]: 30 - 200
